Experiment: Inhibitory activity against human gamma-secretase in SH-SY5Y neuroblastoma cells
Assay type: cell-based
In short: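 Whole-cell assay in SH-SY5Y neuroblastoma cells overexpressing exogenous substrate A4CTF, cleaved by endogenous human γ-secretase. IC50 determined over 0.3 nM to 10 µM; values are the mean of at least three determinations, reported with SD.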

| Structure (SMILES) | IC50 [nM] |
| --- | --- |
| CN1C(=O)[C@@H](NC(=O)[C@@H](c2ccc(F)cc2)[C@H](CO)c2ccc(F)c(F)c2)N=C(c2ccccc2)c2ccccc21 | 0.07 |
| C[C@@H](C(=O)N[C@H]1N=C(c2ccccc2)c2ccccc2N(C)C1=O)[C@H](O)c1ccc(Cl)c(Cl)c1 | 1340 |
| C[C@H](Cc1ccc(Cl)c(Cl)c1)C(=O)N[C@H]1N=C(c2ccccc2)c2ccccc2N(C)C1=O | 320 |
| C[C@H](C(=O)N[C@H]1N=C(c2ccccc2)c2ccccc2N(C)C1=O)[C@H](OS(N)(=O)=O)c1ccc(Cl)c(Cl)c1 | 450 |
| CN1C(=O)[C@@H](NC(=O)[C@@H](c2ccc(F)cc2)C(O)c2ccc(Cl)c(Cl)c2)N=C(c2ccccc2)c2ccccc21 (stereo not given in full) | 1.2 |
| CC(C(=O)N[C@H]1N=C(c2ccccc2)c2ccccc2N(C)C1=O)C(CO)c1ccc(F)c(F)c1 (stereo not given in full) | 6.9 |
| CN1C(=O)[C@@H](NC(=O)[C@H](c2ccc(F)cc2)[C@@H](O)c2ccc(Cl)c(Cl)c2)N=C(c2ccccc2)c2ccccc21 | 67 |
| C[C@H](C(=O)N[C@H]1N=C(c2ccccc2)c2ccccc2N(C)C1=O)[C@H](OCC(N)=O)c1ccc(Cl)c(Cl)c1 | 4750 |
| C[C@@H](C(=O)N[C@H]1N=C(c2ccccc2)c2ccccc2N(C)C1=O)[C@@H](O)c1ccc(Cl)c(Cl)c1 | 880 |
| CN1C(=O)[C@@H](NC(=O)[C@H](c2ccc(F)cc2)[C@@H](O)c2ccc(F)c(F)c2)N=C(c2ccccc2)c2ccccc21 | 9.6 |
| C[C@H](C(=O)N[C@H]1N=C(c2ccccc2)c2ccccc2N(C)C1=O)[C@H](O)c1ccc(Cl)c(Cl)c1 | 19 |
| CC[C@H](c1ccc(F)c(F)c1)[C@@H](C(=O)N[C@H]1N=C(c2ccccc2)c2ccccc2N(C)C1=O)c1ccc(F)cc1 | 212 |
| C[C@H](C(=O)N[C@H]1N=C(c2ccccc2)c2ccccc2N(C)C1=O)[C@H](OC(N)=O)c1ccc(Cl)c(Cl)c1 | 2450 |
| O=C1Nc2ccccc2C(c2ccccc2)=N[C@@H]1NC(=O)[C@@H](c1ccc(F)cc1)[C@H](CCO)c1ccc(F)c(F)c1 | 35 |
| C[C@H](C(=O)N[C@H]1N=C(c2ccccc2)c2ccccc2N(C)C1=O)[C@@H](O)c1ccc(Cl)c(Cl)c1 | 380 |
| C=C[C@H](c1ccc(F)c(F)c1)[C@@H](C(=O)N[C@H]1N=C(c2ccccc2)c2ccccc2N(C)C1=O)c1ccc(F)cc1 | 100 |
| O=C1Nc2ccccc2C(c2ccccc2)=N[C@@H]1NC(=O)[C@@H](c1ccc(F)cc1)[C@H](CO)c1ccc(F)c(F)c1 | 0.06 |
| CC(C(=O)N[C@H]1N=C(c2ccccc2)c2ccccc2N(C)C1=O)C(=O)c1ccc(Cl)c(Cl)c1 (stereo not given in full) | 930 |
| O=C1Nc2ccccc2N(c2ccccc2)C[C@@H]1NC(=O)[C@@H](c1ccc(F)cc1)[C@H](CO)c1ccc(F)c(F)c1 | 0.07 |
| CN1C(=O)[C@@H](NC(=O)[C@@H](c2ccc(F)cc2)[C@H](CBr)c2ccc(F)c(F)c2)N=C(c2ccccc2)c2ccccc21 | 6.7 |
| CN1C(=O)[C@@H](NC(=O)[C@@H](Cc2ccc(Cl)c(Cl)c2)c2ccc(F)cc2)N=C(c2ccccc2)c2ccccc21 | 15 |
| CC(C(=O)N[C@H]1N=C(c2ccccc2)c2ccccc2N(C)C1=O)/C(=N/O)c1ccc(Cl)c(Cl)c1 (stereo not given in full) | 35 |
| CO/N=C(\c1ccc(Cl)c(Cl)c1)C(C)C(=O)N[C@H]1N=C(c2ccccc2)c2ccccc2N(C)C1=O (stereo not given in full) | > 10000 |
| CO[C@H](c1ccc(Cl)c(Cl)c1)[C@H](C)C(=O)N[C@H]1N=C(c2ccccc2)c2ccccc2N(C)C1=O | 59 |
| CN1C(=O)[C@@H](NC(=O)[C@@H](c2ccc(F)cc2)C(O)c2ccc(F)c(F)c2)N=C(c2ccccc2)c2ccccc21 (stereo not given in full) | 0.8 |

Reference: ChEMBL document CHEMBL1145003, “Design and synthesis of highly potent benzodiazepine gamma-secretase inhibitors: preparation of (2S,3R)-3-(3,4-difluorophenyl)-2-(4-fluorophenyl)-4- hydroxy-N-((3S)-1-methyl-2-oxo-5- phenyl-2,3-dihydro-1H-benzo[e][1,4]-diazepin-3-yl)butyramide by use of an asymmetric Ireland-Claisen rearrangement” (J Med Chem, 2003)
